Experimental data reported in ChEMBL document CHEMBL1158412, “Novel pyridopyrimidine derivatives as inhibitors of stable toxin a (STa) induced cGMP synthesis” (Bioorg Med Chem Lett, 2009).

test system: T84; test: Inhibition of Escherichia coli heat stable toxin A-stimulated cGMP accumulation in human T84 cells at 50 uM pretreated 10 mins before 250 nM toxin challenge measured after 10 mins of induction by ELISA; assay type: cell-based
Outline: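 T84 cells preincubated 10 min with test compound, then left unstimulated (basal) or stimulated with 250 nM STa for 10 min; cGMP extracted and quantified by ELISA. Each plate included a vehicle control, and percent inhibition was calculated per plate.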

Point of comparison: `CC1=C(C(N)=O)C(c2cc(C(F)(F)F)cc(C(F)(F)F)c2)c2c(n(C)c(=O)n(C)c2=O)N1` (centres undefined), inhibition 8%. Against it:
- Cn1c2c(c(=O)n(C)c1=O)C(c1ccc(F)c(F)c1F)C1=C(N2)c2ccccc2C1=O (centres undefined) — higher, 62%
- Cn1c2c(c(=O)n(C)c1=O)C(c1cc(F)cc(F)c1F)C1=C(N2)c2ccccc2C1=O (centres undefined) — higher, 42%
- Cn1c2c(c(=O)[nH]c1=O)C(c1cccc(Br)c1)C1=C(N2)c2ccccc2C1=O (centres undefined) — lower, 1%
- Cn1c2c(c(=O)[nH]c1=O)C(c1cc(C(F)(F)F)cc(C(F)(F)F)c1)C1=C(N2)c2ccccc2C1=O (centres undefined) — higher, 19%
- Cn1c2c(c(=O)n(C)c1=O)C(c1cccc(C#N)c1)C1=C(N2)c2ccccc2C1=O (centres undefined) — higher, 23%
- CC1=C(C(=O)Nc2nccs2)C(c2cccc(Br)c2)c2c(n(C)c(=O)n(C)c2=O)N1 (centres undefined) — higher, 11%
- Cn1c2c(c(=O)n(C)c1=O)C(c1cccc(Br)c1)C1=C(CC(c3ccco3)CC1=O)N2 (centres undefined) — lower, 2%
- O=C1C2=C(Nc3[nH]nc(-c4ccsc4)c3C2c2cc(C(F)(F)F)cc(C(F)(F)F)c2)c2ccccc21 (centres undefined) — lower, -2%
- Cn1c(=O)c2c(-c3cccc(Br)c3)c3c(nc2n(C)c1=O)-c1ccccc1C3=O — lower, 2%
- Cn1c2c(c(=O)n(C)c1=O)C(c1cccc(Br)c1)C1=C(N2)c2ccccc2C1=O (centres undefined) — higher, 86%
- O=C1C2=C(Nc3[nH]c(=O)[nH]c(=O)c3C2c2cc(C(F)(F)F)cc(C(F)(F)F)c2)c2ccccc21 (centres undefined) — higher, 56%
- COc1cc(C2C3=C(Nc4c2c(=O)n(C)c(=O)n4C)c2ccccc2C3=O)ccc1O (centres undefined) — higher, 29%
- Cn1c2c(c(=O)n(C)c1=O)C(c1cc(C(F)(F)F)cc(C(F)(F)F)c1)C1=C(N2)c2ccccc2C1=O (centres undefined) — higher, 93%
- Cn1c2c(c(=O)n(C)c1=O)C(c1cccc(C(F)(F)F)c1F)C1=C(N2)c2ccccc2C1=O (centres undefined) — higher, 80%
- Cn1c2c(c(=O)n(C)c1=O)C(c1cccc(C(F)(F)F)c1)C1=C(N2)c2ccccc2C1=O (centres undefined) — higher, 73%
- CC1=C(C(=O)Nc2ccccc2)C(c2cc(C(F)(F)F)cc(C(F)(F)F)c2)c2c(n(C)c(=O)n(C)c2=O)N1 (centres undefined) — higher, 22%
- Cn1c2c(c(=O)[nH]c1=O)C(c1cc(F)cc(C(F)(F)F)c1)C1=C(N2)c2ccccc2C1=O (centres undefined) — lower, -6%
- Cn1c2c(c(=O)n(C)c1=O)C(c1ccc(O)c(O)c1)C1=C(N2)c2ccccc2C1=O (centres undefined) — higher, 26%
- Cn1c2c(c(=O)n(C)c1=O)C(c1cccc(Br)c1)C1=C(CCC1=O)N2 (centres undefined) — higher, 56%
- CC(C)C(=O)N1C2=C(C(=O)c3ccccc32)C(c2ccc(Cl)cc2)c2c1n(C)c(=O)n(C)c2=O (centres undefined) — higher, 22%
- Cn1c2c(c(=O)n(C)c1=O)C(c1ccccc1)C1=C(N2)c2ccccc2C1=O (centres undefined) — lower, 7%
- Cn1c2c(c(=O)n(C)c1=O)C(c1ccc(F)c(F)c1F)C1=C(CC(c3ccco3)CC1=O)N2 (centres undefined) — lower, -3%
- Cn1c2c(c(=O)n(C)c1=O)C(c1cc(F)cc(C(F)(F)F)c1)C1=C(N2)c2ccccc2C1=O (centres undefined) — higher, 93%
- Cn1c2c(c(=O)n(C)c1=O)C(c1cccc(F)c1)C1=C(N2)c2ccccc2C1=O (centres undefined) — higher, 63%
- Cn1c2c(c(=O)n(C)c1=O)C(c1cc(F)cc(F)c1)C1=C(N2)c2ccccc2C1=O (centres undefined) — higher, 63%

test system: not listed separately; test: Inhibition of Escherichia coli heat stable toxin A-stimulated cGMP accumulation in human T84 cells pretreated 10 mins before 1 nM toxin challenge measured after 10 mins of induction by ELISA; assay type: cell-based

Point of comparison: `Cn1c2c(c(=O)n(C)c1=O)C(c1cc(F)cc(C(F)(F)F)c1)C1=C(N2)c2ccccc2C1=O` (centres undefined), IC50 3.4 µM. Against it:
- Cn1c2c(c(=O)n(C)c1=O)C(c1cccc(Br)c1)C1=C(N2)c2ccccc2C1=O (centres undefined) — 2.8-fold higher, 9.6 µM
- Cn1c2c(c(=O)n(C)c1=O)C(c1cc(C(F)(F)F)cc(C(F)(F)F)c1)C1=C(N2)c2ccccc2C1=O (centres undefined) — within 1.5-fold, 2.5 µM
